Experimental data as given in ChEMBL document CHEMBL1136004, “Ethyl (3S,4aR,6S,8aR)-6-(4-ethoxycar- bonylimidazol-1-ylmethyl)decahydroiso-quinoline-3-carboxylic ester: a prodrug of a GluR5 kainate receptor antagonist active in two animal models of acute migraine” (J Med Chem, 2002).

What was measured:
Glutamate receptor 2 = Glutamate receptor 2 (Homo sapiens, UniProt P42262); experiment: Ability to displace binding of [3H]AMPA to recombinant human Ionotropic glutamate receptor AMPA 2
Glutamate receptor 3 = Glutamate receptor 3 (Homo sapiens, UniProt P42263); experiment: Ability to displace binding of [3H]AMPA to recombinant human Ionotropic glutamate receptor AMPA 3
Glutamate receptor 3, sequence (P42263 whole entry): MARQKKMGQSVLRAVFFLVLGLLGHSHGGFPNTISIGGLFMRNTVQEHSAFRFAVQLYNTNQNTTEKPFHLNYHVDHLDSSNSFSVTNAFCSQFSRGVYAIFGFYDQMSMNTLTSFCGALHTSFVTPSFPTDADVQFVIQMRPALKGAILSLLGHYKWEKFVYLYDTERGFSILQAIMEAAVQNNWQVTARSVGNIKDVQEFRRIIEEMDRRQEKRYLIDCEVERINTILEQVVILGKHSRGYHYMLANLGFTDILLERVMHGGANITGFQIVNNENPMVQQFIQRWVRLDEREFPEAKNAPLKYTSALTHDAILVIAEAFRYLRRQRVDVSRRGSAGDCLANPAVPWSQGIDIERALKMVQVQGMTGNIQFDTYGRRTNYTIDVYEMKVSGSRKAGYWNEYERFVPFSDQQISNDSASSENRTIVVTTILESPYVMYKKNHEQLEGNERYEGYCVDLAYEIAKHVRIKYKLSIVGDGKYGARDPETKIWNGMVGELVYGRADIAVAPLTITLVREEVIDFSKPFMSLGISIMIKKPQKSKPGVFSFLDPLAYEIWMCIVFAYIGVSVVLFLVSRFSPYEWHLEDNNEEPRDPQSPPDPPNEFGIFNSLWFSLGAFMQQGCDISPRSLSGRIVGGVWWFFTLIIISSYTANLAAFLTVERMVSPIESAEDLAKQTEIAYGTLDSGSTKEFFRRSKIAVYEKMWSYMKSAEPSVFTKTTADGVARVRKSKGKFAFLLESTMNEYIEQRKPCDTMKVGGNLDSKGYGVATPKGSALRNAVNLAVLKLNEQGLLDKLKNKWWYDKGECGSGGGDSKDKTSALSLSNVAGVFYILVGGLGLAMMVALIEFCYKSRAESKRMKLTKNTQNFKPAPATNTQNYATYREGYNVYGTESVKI
Summary of the method: (§1)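 Radioligand displacement with [3H]AMPA on membranes from HEK 293 cells expressing the cloned human AMPA receptor subunit. Ki (μM) reported as the mean ± SEM of at least three determinations.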

Glutamate receptor 1 = Glutamate receptor 1 (Homo sapiens, UniProt P42261); experiment: Ability to displace binding of [3H]AMPA to recombinant human Ionotropic glutamate receptor AMPA 1; summary of the method: as §1
Glutamate receptor 1, sequence (P42261 whole entry): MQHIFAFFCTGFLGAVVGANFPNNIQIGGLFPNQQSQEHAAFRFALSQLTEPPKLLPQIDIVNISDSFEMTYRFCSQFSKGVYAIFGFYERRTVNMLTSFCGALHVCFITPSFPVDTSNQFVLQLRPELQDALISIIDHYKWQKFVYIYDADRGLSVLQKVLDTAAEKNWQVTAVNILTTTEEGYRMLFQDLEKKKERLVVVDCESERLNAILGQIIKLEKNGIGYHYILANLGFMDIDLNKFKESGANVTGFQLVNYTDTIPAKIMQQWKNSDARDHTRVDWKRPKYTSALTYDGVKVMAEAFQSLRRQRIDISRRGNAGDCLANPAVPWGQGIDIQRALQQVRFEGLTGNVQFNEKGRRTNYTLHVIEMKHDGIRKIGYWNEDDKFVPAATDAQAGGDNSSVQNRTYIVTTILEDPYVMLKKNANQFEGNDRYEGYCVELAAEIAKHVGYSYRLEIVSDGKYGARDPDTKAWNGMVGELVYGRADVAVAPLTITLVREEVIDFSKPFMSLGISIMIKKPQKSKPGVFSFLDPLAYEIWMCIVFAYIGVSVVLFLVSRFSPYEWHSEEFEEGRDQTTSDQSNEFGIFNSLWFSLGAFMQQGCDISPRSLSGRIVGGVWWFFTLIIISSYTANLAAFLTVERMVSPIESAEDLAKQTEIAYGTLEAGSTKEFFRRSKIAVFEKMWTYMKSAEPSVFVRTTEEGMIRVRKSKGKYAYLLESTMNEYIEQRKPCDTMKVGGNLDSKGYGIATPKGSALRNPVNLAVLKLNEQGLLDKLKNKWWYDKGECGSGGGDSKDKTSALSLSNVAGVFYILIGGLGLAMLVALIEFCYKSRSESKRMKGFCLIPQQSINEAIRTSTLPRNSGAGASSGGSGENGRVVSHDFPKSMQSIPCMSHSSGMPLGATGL

[1] = target: T1, Glutamate receptor ionotropic, kainate 2 (Homo sapiens, UniProt Q13002); experiment: Ability to displace binding of [3H]KA to recombinant human KA receptor Ionotropic glutamate receptor ionotropic kainate 2 expressed in EK 293 cell membranes
T1 sequence (Q13002 whole entry): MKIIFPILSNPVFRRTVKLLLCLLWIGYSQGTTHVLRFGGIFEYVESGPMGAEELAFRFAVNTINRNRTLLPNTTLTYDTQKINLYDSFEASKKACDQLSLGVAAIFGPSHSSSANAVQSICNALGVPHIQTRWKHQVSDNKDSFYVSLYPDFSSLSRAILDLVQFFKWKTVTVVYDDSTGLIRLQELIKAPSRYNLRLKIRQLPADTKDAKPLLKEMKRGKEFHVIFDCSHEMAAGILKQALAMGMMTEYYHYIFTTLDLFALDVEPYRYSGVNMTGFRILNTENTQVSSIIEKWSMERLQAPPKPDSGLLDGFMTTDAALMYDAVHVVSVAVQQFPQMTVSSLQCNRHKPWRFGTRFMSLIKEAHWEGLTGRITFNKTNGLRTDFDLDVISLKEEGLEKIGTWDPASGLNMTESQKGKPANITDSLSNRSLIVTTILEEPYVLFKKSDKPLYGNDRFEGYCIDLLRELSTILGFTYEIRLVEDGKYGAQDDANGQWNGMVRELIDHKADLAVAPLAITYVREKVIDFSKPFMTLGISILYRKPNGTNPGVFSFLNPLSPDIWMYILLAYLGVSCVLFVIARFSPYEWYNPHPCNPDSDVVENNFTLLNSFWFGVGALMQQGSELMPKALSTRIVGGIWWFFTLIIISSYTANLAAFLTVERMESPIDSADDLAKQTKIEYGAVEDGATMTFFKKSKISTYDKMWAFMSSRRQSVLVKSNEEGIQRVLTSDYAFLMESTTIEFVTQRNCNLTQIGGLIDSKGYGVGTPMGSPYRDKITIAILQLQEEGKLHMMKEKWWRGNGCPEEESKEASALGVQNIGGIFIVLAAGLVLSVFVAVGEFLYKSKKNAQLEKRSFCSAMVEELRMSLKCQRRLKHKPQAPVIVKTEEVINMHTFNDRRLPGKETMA
Summary of the method: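 Displacement of [3H]KA binding on membranes from HEK 293 cells expressing the recombinant human kainate receptor subunit. Ki (μM) given as the mean ± SEM from at least three determinations.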

Glutamate receptor 4 = Glutamate receptor 4 (Homo sapiens, UniProt P48058); experiment: Ability to displace binding of [3H]AMPA to recombinant human Ionotropic glutamate receptor AMPA 4; summary of the method: as §1
Glutamate receptor 4, sequence (P48058 whole entry): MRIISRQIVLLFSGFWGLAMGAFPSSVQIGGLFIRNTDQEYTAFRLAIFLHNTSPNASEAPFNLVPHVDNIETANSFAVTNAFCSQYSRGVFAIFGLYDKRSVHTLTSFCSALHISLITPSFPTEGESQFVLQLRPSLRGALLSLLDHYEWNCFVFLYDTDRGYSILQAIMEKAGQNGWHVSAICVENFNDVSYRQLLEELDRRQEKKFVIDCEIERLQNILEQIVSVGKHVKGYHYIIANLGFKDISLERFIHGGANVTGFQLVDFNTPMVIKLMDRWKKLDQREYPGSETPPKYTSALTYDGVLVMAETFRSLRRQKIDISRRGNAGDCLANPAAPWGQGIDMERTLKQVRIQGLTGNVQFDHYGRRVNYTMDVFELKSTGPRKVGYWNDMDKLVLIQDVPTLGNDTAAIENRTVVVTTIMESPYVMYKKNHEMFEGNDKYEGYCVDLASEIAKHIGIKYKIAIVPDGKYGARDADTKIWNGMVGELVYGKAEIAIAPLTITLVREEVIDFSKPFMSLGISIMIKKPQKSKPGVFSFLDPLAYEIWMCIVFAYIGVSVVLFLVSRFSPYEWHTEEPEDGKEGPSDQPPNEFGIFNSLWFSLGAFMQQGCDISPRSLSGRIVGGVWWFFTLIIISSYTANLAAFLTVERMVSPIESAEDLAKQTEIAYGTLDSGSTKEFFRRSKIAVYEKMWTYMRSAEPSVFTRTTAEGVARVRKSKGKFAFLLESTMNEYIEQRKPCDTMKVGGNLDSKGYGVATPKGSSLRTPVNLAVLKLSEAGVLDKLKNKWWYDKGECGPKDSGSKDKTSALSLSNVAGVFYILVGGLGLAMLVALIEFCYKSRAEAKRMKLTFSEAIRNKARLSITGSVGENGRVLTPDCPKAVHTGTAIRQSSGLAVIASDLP

[2] = target: Glutamate receptor ionotropic, kainate 1 (Homo sapiens) (UniProt P39086); experiment: Ability to displace binding of [3H]KA to recombinant human Ionotropic glutamate receptor ionotropic kainate 1
[3] = target: T1, Glutamate receptor ionotropic, kainate 2; experiment: Ability to displace binding of [3H]KA to recombinant human KA receptor Ionotropic glutamate receptor ionotropic kainate 2
[4] = target: Glutamate receptor ionotropic, kainate 3 (Homo sapiens) (UniProt Q13003); experiment: Ability to displace binding of [3H]KA to recombinant human KA receptor Ionotropic glutamate receptor ionotropic kainate 3
[5] = Compound was administered orally 1 h prior to trigeminal stimulation and was evaluated for the decrease extravasation

Glutamate receptor 2, sequence (P42262 whole entry): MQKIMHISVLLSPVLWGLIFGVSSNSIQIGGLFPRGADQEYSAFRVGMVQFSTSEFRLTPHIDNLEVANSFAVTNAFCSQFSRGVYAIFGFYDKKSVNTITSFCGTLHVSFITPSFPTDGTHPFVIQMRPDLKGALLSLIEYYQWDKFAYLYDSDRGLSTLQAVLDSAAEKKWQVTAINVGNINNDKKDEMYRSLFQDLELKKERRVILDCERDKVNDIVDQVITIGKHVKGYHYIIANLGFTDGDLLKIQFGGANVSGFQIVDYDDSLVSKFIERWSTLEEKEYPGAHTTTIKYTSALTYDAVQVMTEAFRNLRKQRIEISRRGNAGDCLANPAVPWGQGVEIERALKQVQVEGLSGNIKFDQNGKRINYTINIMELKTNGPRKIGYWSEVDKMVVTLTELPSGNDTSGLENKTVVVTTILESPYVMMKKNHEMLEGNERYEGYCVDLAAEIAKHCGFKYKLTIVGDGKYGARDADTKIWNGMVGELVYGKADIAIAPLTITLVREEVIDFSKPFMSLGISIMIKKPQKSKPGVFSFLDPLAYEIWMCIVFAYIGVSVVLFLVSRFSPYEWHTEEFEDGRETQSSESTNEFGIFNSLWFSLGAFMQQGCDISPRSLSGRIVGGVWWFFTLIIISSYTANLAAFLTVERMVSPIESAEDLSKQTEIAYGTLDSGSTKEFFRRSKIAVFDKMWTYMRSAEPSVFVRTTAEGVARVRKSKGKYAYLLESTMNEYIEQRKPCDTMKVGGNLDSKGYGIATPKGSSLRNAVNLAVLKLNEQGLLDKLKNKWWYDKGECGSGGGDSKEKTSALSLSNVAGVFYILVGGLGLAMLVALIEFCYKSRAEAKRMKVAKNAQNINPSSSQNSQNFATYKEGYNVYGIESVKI

| Ki (Glutamate receptor 2) | Ki (Glutamate receptor 1) | Structure (SMILES) | Ki (Glutamate receptor 3) | Ki [1] | Ki (Glutamate receptor 4) | Ki [2] | Ki [3] | Ki [4] | ID50 [5] |
| --- | --- | --- | --- | --- | --- | --- | --- | --- | --- |
| 117 µM | 134 µM | O=C(O)c1cn(C[C@H]2CC[C@H]3CN[C@H](C(=O)O)C[C@H]3C2)cn1 | 247 µM | 236 µM | 262 µM | 0.156 µM | > 1000 µM | 48.5 µM | – |
| – | – | CN(C)CCc1c[nH]c2ccc(Cn3cncn3)cc12 [RIZATRIPTAN] | – | – | – | – | – | – | 8 µg/kg |
| – | 1.6 µM | NS(=O)(=O)c1cccc2c1c([N+](=O)[O-])cc1nc(O)c(O)nc12 [NBQX] | – | – | – | – | – | – | – |

| Structure (SMILES) | Ki (Glutamate receptor 2) | Ki (Glutamate receptor 1) | Ki (Glutamate receptor 3) | Ki [1] | Ki (Glutamate receptor 4) | Ki [2] | Ki [3] | Ki [4] | ID50 [5] |
| --- | --- | --- | --- | --- | --- | --- | --- | --- | --- |
| O=C(O)[C@@H]1C[C@H]2C[C@@H](CCc3nn[nH]n3)CC[C@H]2CN1 [TEZAMPANEL ANHYDROUS] | – | 9.2 µM | 32 µM | > 100 µM | 50 µM | 4.2 µM | > 100 µM | > 100 µM | – |
